For 30 compounds, outcome, activation and potentiation results are on record in PubChem BioAssay.

Test [1] in a line: nonspecific flux increase, KCNQ1-free cells – parental CHO cells, counter-screen for KCNQ1 potentiator project (AID 493006;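 active means duplicate-averaged activation above buffer control mean plus 5 SD of those controls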;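 on activation: fluorescence ratio of max minus min over baseline after K+ and Tl+ depolarization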). As to conditions: parental CHO-K1 cells, FluxOR thallium flux, at 10 µM; hits give high values. In a few lines:
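Material: parental CHO-K1 cells, FluxOR dye-loaded; Also added: Potassium/thallium depolarization pulse; Schedule: overnight 37 °C plating, 90 min dye, 20 min dark compound; Signal: kinetic FluxOR fluorescence, 10 s baseline, 110 s after stimulus.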
(In general: The purpose of a counterscreen is to sort out artefacts and off-target activity.)

Test [2] concerns the target Potassium voltage-gated channel subfamily KQT member 1 (Homo sapiens) (UniProt P51787). In words: enhancement of KCNQ1 channel thallium flux – FluxOR thallium flux, CHO cells, duplicates, confirmation (AID 493007).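 On outcome: cells depolarized by a potassium plus thallium sulfate stimulus after compound.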 As to conditions: KCNQ1 cell line, FluxOR thallium flux fluorescence, at 10 µM; hits give high values, % of reference activator effect, buffer zero. In a few lines: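 System: KCNQ1-expressing CHO cell line; technique: kinetic thallium influx fluorescence with FluxOR dye, 10 s baseline, 110 s post-stimulus; timing: dye 90 min then compound 20 min, both at room temperature; controls: buffer-only wells as 0% and R-L3 activator as 100%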

In test [3] the target is Potassium voltage-gated channel subfamily KQT member 2 (Rattus norvegicus) (UniProt O88943). In words: KCNQ2 thallium flux enhancement – KCNQ2-CHO-K1 cells, selectivity assay for KCNQ1 potentiator project (AID 493009;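 active means mean duplicate potentiation above the buffer control mean plus 5 SD of buffer wells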;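 further: assay conditions were tuned for KCNQ1 rather than KCNQ2 modulators; signal is max minus min fluorescence divided by baseline after thallium stimulus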). As to conditions: FluxOR thallium flux fluorescence, at 10 µM; hits give high values, scaled: buffer 0, activator control 100.
Potassium voltage-gated channel subfamily KQT member 2 (Rattus norvegicus), sequence (O88943 whole entry, looked up): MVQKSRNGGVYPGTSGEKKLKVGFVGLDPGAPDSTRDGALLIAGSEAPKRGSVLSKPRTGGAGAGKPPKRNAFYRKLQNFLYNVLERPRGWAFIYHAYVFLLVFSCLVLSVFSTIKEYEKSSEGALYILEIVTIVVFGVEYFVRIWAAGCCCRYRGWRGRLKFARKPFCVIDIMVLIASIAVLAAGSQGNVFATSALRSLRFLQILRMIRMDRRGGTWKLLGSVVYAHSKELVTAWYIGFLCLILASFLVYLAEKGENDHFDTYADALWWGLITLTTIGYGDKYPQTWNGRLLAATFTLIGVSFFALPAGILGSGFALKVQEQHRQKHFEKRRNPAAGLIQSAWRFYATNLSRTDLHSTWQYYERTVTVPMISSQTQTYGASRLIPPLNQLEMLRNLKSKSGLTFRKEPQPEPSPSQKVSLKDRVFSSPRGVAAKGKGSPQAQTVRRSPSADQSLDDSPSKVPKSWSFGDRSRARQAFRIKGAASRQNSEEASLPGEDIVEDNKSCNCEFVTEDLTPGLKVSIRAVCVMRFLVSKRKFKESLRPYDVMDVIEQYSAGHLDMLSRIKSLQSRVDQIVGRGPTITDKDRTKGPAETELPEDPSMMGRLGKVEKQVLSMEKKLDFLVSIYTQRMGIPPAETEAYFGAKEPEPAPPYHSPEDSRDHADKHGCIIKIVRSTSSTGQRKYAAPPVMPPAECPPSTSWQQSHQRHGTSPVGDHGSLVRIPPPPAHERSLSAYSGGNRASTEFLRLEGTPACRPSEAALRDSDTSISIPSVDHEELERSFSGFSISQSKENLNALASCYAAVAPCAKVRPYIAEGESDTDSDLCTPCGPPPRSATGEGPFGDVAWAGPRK
The target in test [4] is Potassium voltage-gated channel subfamily KQT member 1 (Homo sapiens) (UniProt P51787). In words: KCNQ1 activators by electrophysiology – IonWorks patch clamp, KCNQ1-CHO cells, orthogonal assay for KCNQ1 potentiator project, confirmation (AID 493184;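 active means current rise at least 3 SD above the untreated control mean in each of two repeat wells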). As to conditions: automated patch clamp current, at 10 µM; hits give high values. In a few lines: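 Test system: KCNQ1-expressing CHO cells. Medium: pH 7.4 external bath. Probe or stimulus: voltage step from -90 mV holding to +40 mV, 2,000 ms. Compound: 10 µM final, single point. Detection: automated perforated-patch electrophysiology. Read-out: percent current increase versus pre-compound level. Repeats: two replicates.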
Potassium voltage-gated channel subfamily KQT member 1 (Homo sapiens), sequence (P51787 whole entry, looked up): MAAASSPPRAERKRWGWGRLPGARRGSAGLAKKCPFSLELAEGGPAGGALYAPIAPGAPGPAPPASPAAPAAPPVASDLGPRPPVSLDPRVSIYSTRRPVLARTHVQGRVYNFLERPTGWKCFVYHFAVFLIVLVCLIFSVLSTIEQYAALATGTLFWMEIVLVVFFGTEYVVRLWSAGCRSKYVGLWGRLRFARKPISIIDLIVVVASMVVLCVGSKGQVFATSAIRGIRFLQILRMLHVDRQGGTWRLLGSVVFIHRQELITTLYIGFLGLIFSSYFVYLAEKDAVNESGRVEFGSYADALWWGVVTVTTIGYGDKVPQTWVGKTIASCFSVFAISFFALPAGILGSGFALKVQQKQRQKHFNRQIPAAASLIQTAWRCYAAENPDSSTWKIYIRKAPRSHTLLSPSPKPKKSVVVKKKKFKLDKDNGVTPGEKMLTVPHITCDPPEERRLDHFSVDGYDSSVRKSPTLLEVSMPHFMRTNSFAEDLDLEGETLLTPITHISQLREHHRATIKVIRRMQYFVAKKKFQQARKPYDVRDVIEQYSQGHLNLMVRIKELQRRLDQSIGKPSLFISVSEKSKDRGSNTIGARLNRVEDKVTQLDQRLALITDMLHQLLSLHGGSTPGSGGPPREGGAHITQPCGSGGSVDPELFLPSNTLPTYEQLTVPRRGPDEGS

Activity calls are given as the source filed them.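 How the source made its calls, unless noted: active means potentiation averaged over duplicate wells exceeding buffer-only control mean by more than 3 SD; inactive means the rest.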

Regarding `O=C(Nc1ccccc1F)C1C2C=CC3(O2)C1C(=O)N(c1cccnc1)C3C(=O)NC1CCCCC1` (stereo not given), the result in test [1], in test [2], in test [3] and in test [4] was inactive.

In the case of `COc1ccc(CN2C(=O)C(O)(CC(=O)c3ccc4c(c3)OCO4)c3ccccc32)cc1OC` (stereo not given), the result in test [1], in test [2], in test [3] and in test [4] was inactive.

For the compound `O=C(NCc1ccco1)C1CC(c2ccc(Cl)cc2)=NO1` (stereo not given), the outcome in test [1], in test [2], in test [3] and in test [4] was inactive.

For `CC(C)C(=O)Nc1c(O)c2ccccc2[nH]c1=O`, the result in test [1], in test [2], in test [3] and in test [4] was inactive.

Turning to `COc1cc(C(=O)NC(=S)NC(C)C)cc(OC)c1OC`, the outcome in test [1], in test [2], in test [3] and in test [4] was inactive.

For `O=C(Nc1cc([N+](=O)[O-])ccc1N1CCCC1)c1cccs1`, the result in test [1], in test [2], in test [3] and in test [4] was inactive.

Regarding `COC(=O)[C@@H]1CCCN1C(=O)CCc1nnc(CCC2CCCCC2)o1`, the outcome in test [1], in test [2], in test [3] and in test [4] was inactive.

For the compound `O=C(O)CCC(=O)Nc1ccc(S(=O)(=O)c2ccc(NC(=O)CCC(=O)O)cc2)cc1`, the result in test [1], in test [2], in test [3] and in test [4] was inactive.

Take `CN(C)c1ccc(-c2nn3c(-c4ccccc4Cl)nnc3s2)cc1`: the result in test [1], in test [2], in test [3] and in test [4] was inactive.

On to `O=C1CCC/C(=N\NC(=O)c2ccc(COc3cccc4cccnc34)cc2)C1`, for which the outcome in test [1], in test [2], in test [3] and in test [4] was inactive.

Take `CN(C(=O)CSc1ncnc2sc(-c3ccccc3)cc12)C1CCS(=O)(=O)C1` (stereo not given): in test [1], the activation is 529% (active). Moreover, the potentiation in test [2] was 176% (active); in test [3], 501% (active). For the same compound, in test [4], the result was inactive.

Turning to `CCCCn1c(N)c(C(=S)NC(=O)CC(C)(C)C)c(=O)n(C)c1=O`, the activation in test [1] is 140% (active). Besides, the potentiation in test [2] is 37.5% (active); in test [3], 148% (active). In addition, in test [4], the result was inactive.

On to `CCOc1ccc2nc(/N=C/c3nc(-c4ccccc4)oc3O)sc2c1`, for which the activation in test [1] was 150% (active). Moreover, the potentiation was 52.5% (active) in test [2] and 190% (active) in test [3]. In test [4], the result was inactive.

For the compound `CSC(=S)N/N=C/c1ccccc1`, in test [1], the activation is 245% (active). In addition, the results for the potentiation in test [2] and in test [3] were 48.5% (active) and 226% (active), respectively. In addition, the outcome in test [4] was inactive.

`CCCn1cc(NC(=O)c2cc(-c3ccccc3)on2)cn1`: the outcome in test [1], in test [3] and in test [4] was inactive. Moreover, in test [2], the potentiation is 25% (active).

As to `CCOc1cc(CNCCCN2CCOCC2)ccc1OCC(=O)NC(C)(C)C`, the result in test [1], in test [2], in test [3] and in test [4] was inactive.

Turning to `O=c1[nH]sc2ccccc12`, the result in test [1], in test [2], in test [3] and in test [4] was inactive.

As to `N=C1S/C(=C\c2ccc(-c3cccc(Cl)c3)o2)C(=O)N1c1nccs1`, the result in test [1], in test [3] and in test [4] was inactive. Moreover, the potentiation in test [2] is 19% (active).

Take `CCOC(=O)C1(CC2CCCCO2)CCN(Cc2cc3ccccc3[nH]2)CC1` (stereo not given): the outcome in test [1], in test [2], in test [3] and in test [4] was inactive.

For `COc1cc(CNCc2ccccn2)ccc1OCc1ccc(Cl)cc1`, the result in test [1], in test [2], in test [3] and in test [4] was inactive.

Regarding `c1csc(-c2csc3ncnc(NCCCN4CCOCC4)c23)c1`, the result in test [1], in test [2], in test [3] and in test [4] was inactive.

For `COC(=O)c1ccc(CSc2ncnc3c2sc2nc(N4CCOCC4)c4c(c23)CCCC4)o1`, the outcome in test [1], in test [2], in test [3] and in test [4] was inactive.

`COc1ccc(NC(=S)NC(=O)c2ccccc2Cl)cc1`: the result in test [1], in test [2], in test [3] and in test [4] was inactive.

With `CCC1CCC2(CC1)NC(CO)(CO)CO2` (stereo not given), the outcome in test [1], in test [2], in test [3] and in test [4] was inactive.

`C=CCNC(=S)Nc1sc2c(c1C(=O)OCC)CC(C)(CC)OC2` (stereo not given): the activation in test [1] was 318% (active). In addition, the potentiation in test [2] is 49.5% (active); in test [3], 254% (active). For the same compound, the result in test [4] was inactive.

Take `CN1CCN(c2ccccc2NC(=S)NC(=O)c2cc3ccccc3o2)CC1`: the result in test [1], in test [2], in test [3] and in test [4] was inactive.

Take `CC(/C=N/n1c(C2CCCCC2)n[nH]c1=S)=C\c1ccccc1`: the result in test [1] and in test [4] was inactive. Besides, the potentiation in test [2] is 270% (active); in test [3] it was 423% (active).

As for `O=C(c1ccc(-c2ccccc2)cc1)N1CCCC1`, the activation in test [1] is 188% (active). The potentiation is 217% (active) in test [2] and 233% (active) in test [3]. Moreover, the result in test [4] was inactive.

Consider `COc1ccc(CN2CCCC(CNC(=O)c3ccc(F)cc3)C2)c(C)c1C` (stereo not given), for which the result in test [1], in test [2], in test [3] and in test [4] was inactive.

On to `COC(=O)c1c(N)sc2c1CCN(c1ncc(C(F)(F)F)cc1Cl)C2`, for which the result in test [1], in test [2] and in test [4] was inactive. In addition, the potentiation in test [3] is 142% (active).
